Results from ChEMBL document CHEMBL4325893, “Synthesis and antibacterial profiles of targeted triclosan derivatives” (2019).
In brackets after ≈: the same amount, converted by molar mass.

Legend:
Citrobacter freundii [1] = assay: Antibacterial activity against Citrobacter freundii 8090 after 18 hrs; format: functional; settings: Citrobacter freundii, 8090, 18 h
Outline: (§1)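 Broth microdilution in Nutrient Broth No. 2; stocks in ethanol diluted to 0.01–128 µg/ml (triclosan) or 0.25–256 µg/ml (glycosides). Overnight 37 °C NB2 cultures diluted 1 in 10^4 in saline and added to the dilutions. Incubation at 37 °C with agitation, OD read every 15 min; MIC is the lowest concentration preventing any OD rise after 18 h.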

Citrobacter freundii [2] = assay: Antibacterial activity against Citrobacter freundii OCC 851 after 18 hrs; format: functional; settings: OCC 851, 18 h; outline: as §1
Escherichia coli [3] = assay: Antibacterial activity against Escherichia coli 700728 after 18 hrs; format: functional; settings: Escherichia coli, 700728, 18 h; outline: as §1
Staphylococcus aureus [4] = assay: Antibacterial activity against Staphylococcus aureus ATCC 29213 after 18 hrs; format: functional; settings: ATCC 29213, 18 h; outline: as §1
Proteus mirabilis = assay: Antibacterial activity against Proteus mirabilis ATCC 12453 after 18 hrs; format: functional; settings: ATCC 12453, 18 h; outline: as §1
Klebsiella pneumoniae = assay: Antibacterial activity against Klebsiella pneumoniae ATCC 13883 after 18 hrs; format: functional; settings: ATCC 13883, 18 h; outline: as §1
Streptococcus viridans = assay: Antibacterial activity against Streptococcus viridans OCC 234 after 18 hrs; format: functional; settings: OCC 234, 18 h
Outline: (§2)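 Broth microdilution in Nutrient Broth No. 2. Ethanol stocks were diluted in broth to 0.01–128 µg/ml for triclosan and 0.25–256 µg/ml for glycosides. Overnight 37°C NB2 cultures were diluted 1 in 10^4 in saline and added to the wells. Plates were incubated at 37°C with OD read every 15 min after agitation. MIC was the lowest concentration giving no OD increase at 18 h.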

Salmonella enteritidis = assay: Antibacterial activity against Salmonella enterica subspecies enterica serotype Enteritidis 13076 after 18 hrs; format: functional, Salmonella enterica subsp. enterica serovar Enteritidis; settings: Salmonella enterica, 13076, 18 h; outline: as §1
Streptococcus pneumoniae = assay: Antibacterial activity against Streptococcus pneumoniae 6305 after 18 hrs; format: functional; settings: Streptococcus pneumoniae, 6305, 18 h; outline: as §2
Escherichia coli [5] = assay: Antibacterial activity against Escherichia coli OCC 122 after 18 hrs; format: functional; settings: OCC 122, 18 h; outline: as §1
Pseudomonas aeruginosa = assay: Antibacterial activity against Pseudomonas aeruginosa ATCC 27853 after 18 hrs; format: functional; settings: ATCC 27853, 18 h; outline: as §1
Escherichia coli [6] = assay: Antibacterial activity against Escherichia coli ATCC 8739 after 18 hrs; format: functional; settings: ATCC 8739, 18 h; outline: as §1
[7] = Antibacterial activity against Enterobacter cloacae ATCC 13047 after 18 hrs; format: functional, Enterobacter cloacae subsp. cloacae; settings: ATCC 13047, 18 h; outline: as §1
Escherichia coli [8] = assay: Antibacterial activity against Escherichia coli ATCC 11775 after 18 hrs; format: functional; outline: as §1
Streptococcus pyogenes = assay: Antibacterial activity against Streptococcus pyogenes ATCC 19615 after 18 hrs; format: functional; settings: ATCC 19615, 18 h; outline: as §2
Streptococcus agalactiae = assay: Antibacterial activity against Streptococcus agalactiae OCC 182 after 18 hrs; format: functional; settings: OCC 182, 18 h; outline: as §2
Escherichia coli [9] = assay: Antibacterial activity against Escherichia coli NCTC 13216 after 18 hrs; format: functional; settings: NCTC 13216, 18 h; outline: as §1
[10] = Antibacterial activity against Salmonella enterica subspecies enterica serotype Indiana OCC 597 after 18 hrs; format: functional, Salmonella enterica subsp. enterica serovar Indiana; settings: OCC 597, 18 h; outline: as §1
Proteus vulgaris = assay: Antibacterial activity against Proteus vulgaris OCC 195 after 18 hrs; format: functional; settings: OCC 195, 18 h; outline: as §1
Salmonella typhimurium = assay: Antibacterial activity against Salmonella enterica subspecies enterica serotype typhimurium ATCC 14028 after 18 hrs; format: functional, Salmonella enterica subsp. enterica serovar Typhimurium; settings: ATCC 14028, 18 h; outline: as §1
Escherichia coli [11] = assay: Antibacterial activity against Escherichia coli ATCC 10536 after 18 hrs; format: functional; settings: ATCC 10536, 18 h; outline: as §1
[12] = system: Staphylococcus epidermidis; assay: Antibacterial activity against Staphylococcus epidermidis ATCC 12228 after 18 hrs; format: functional; settings: ATCC 12228, 18 h; outline: as §1
Staphylococcus aureus [13] = assay: Antibacterial activity against Staphylococcus aureus ATCC 9144 after 18 hrs; format: functional; settings: ATCC 9144, 18 h; outline: as §1
[14] = Antibacterial activity against Salmonella enterica subspecies enterica serotype Pullorum OCC 273 after 18 hrs; format: functional, Salmonella enterica subsp. enterica serovar Pullorum; settings: OCC 273, 18 h; outline: as §1
[15] = Antibacterial activity against Salmonella enterica subspecies enterica serotype Virchow NCTC 5742 after 18 hrs; format: functional, Salmonella enterica subsp. enterica serovar Virchow; settings: NCTC 5742, 18 h; outline: as §1
Enterococcus faecium = assay: Antibacterial activity against Enterococcus faecium ATCC 19434 after 18 hrs; format: functional; settings: ATCC 19434, 18 h; outline: as §1
[16] = system: Staphylococcus saprophyticus; assay: Antibacterial activity against Staphylococcus saprophyticus ATCC 15305 after 18 hrs; format: functional; settings: ATCC 15305, 18 h; outline: as §2
[17] = system: Salmonella enterica subsp. enterica serovar Abony; assay: Antibacterial activity against Salmonella enterica subspecies enterica serotype Abony NCTC 6017 after 18 hrs; format: functional; settings: NCTC 6017, 18 h; outline: as §1

## OC[C@H]1O[C@@H](Oc2cc(Cl)ccc2Oc2ccc(Cl)cc2Cl)[C@H](O)[C@@H](O)[C@H]1O
Citrobacter freundii [1]
  MIC: 8 µg/mL (≈ 17.7 µM)
Citrobacter freundii [2]
  MIC: 8 µg/mL (≈ 17.7 µM)
Escherichia coli [3]
  MIC: 0.5 to 32 µg/mL (≈ 1.11 to 70.8 µM)
Staphylococcus aureus [4]
  MIC: 0.5 µg/mL (≈ 1.11 µM)
Proteus mirabilis
  MIC: 4 µg/mL (≈ 8.86 µM)
Klebsiella pneumoniae
  MIC: 0.5 µg/mL (≈ 1.11 µM)
Streptococcus viridans
  MIC: 256 µg/mL (≈ 567 µM)
Salmonella enteritidis
  MIC: 2 to 16 µg/mL (≈ 4.43 to 35.4 µM)
Streptococcus pneumoniae
  MIC: 128 µg/mL (≈ 283 µM)
Escherichia coli [5]
  MIC: 0.5 to 32 µg/mL (≈ 1.11 to 70.8 µM)
Pseudomonas aeruginosa
  MIC: > 256 µg/mL
Escherichia coli [6]
  MIC: 0.5 to 32 µg/mL (≈ 1.11 to 70.8 µM)
[7]
  MIC: 0.5 µg/mL (≈ 1.11 µM)
Escherichia coli [8]
  MIC: 0.5 to 32 µg/mL (≈ 1.11 to 70.8 µM)
Streptococcus pyogenes
  MIC: 128 µg/mL (≈ 283 µM)
Streptococcus agalactiae
  MIC: 256 µg/mL (≈ 567 µM)
Escherichia coli [9]
  MIC: 0.5 to 32 µg/mL (≈ 1.11 to 70.8 µM)
[10]
  MIC: 2 to 16 µg/mL (≈ 4.43 to 35.4 µM)
Proteus vulgaris
  MIC: 8 µg/mL (≈ 17.7 µM)
Salmonella typhimurium
  MIC: 2 to 16 µg/mL (≈ 4.43 to 35.4 µM)
Escherichia coli [11]
  MIC: 0.5 to 32 µg/mL (≈ 1.11 to 70.8 µM)
[12]
  MIC: 0.5 µg/mL (≈ 1.11 µM)
Staphylococcus aureus [13]
  MIC: 0.5 µg/mL (≈ 1.11 µM)
[14]
  MIC: 2 to 16 µg/mL (≈ 4.43 to 35.4 µM)
[15]
  MIC: 2 to 16 µg/mL (≈ 4.43 to 35.4 µM)
Enterococcus faecium
  MIC: > 256 µg/mL
[16]
  MIC: 8 µg/mL (≈ 17.7 µM)
[17]
  MIC: 2 to 16 µg/mL (≈ 4.43 to 35.4 µM)
